Broadly, the IC50 is the concentration needed to halve the response being measured. Broadly, the inhibition is the percentage by which the read-out fell short of the control. As a reminder, the Inhibition is the drop in the measured response relative to a control, in per cent. Low readings indicate a weak effect, high ones a strong effect.

For assay [1], the system named is L1210. Briefly: Compound was tested for release of tritium from 1 uM [5-3H]-dUMP into water at a conc of 0.4 mM enzyme(bovine thymidylate synthase) was added to cell suspension in presence of CH2O. Type of assay: functional, Mus musculus. In a few lines: (§1)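 L1210 cells (transplanted, harvested), partially permeabilized with dextran sulfate, at (2–5) × 10^7 cells/mL. Preincubated with cofactor 15 min at 37 °C with 0.2 mM NADPH, 1 mM serine or 7.5 mM CH2O, 2-mercaptoethanol, MgCl2, EDTA, NaF, 80 mM Tris-acetate pH 7.4. Then 1 μM [5-3H]dUMP added for 30 min. Where enzyme added, 0.016 unit per 0.15 mL suspension. Tritium in water given as % of total, background-corrected; two experiments in duplicate.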

Assay [2] concerns L1210. Briefly: Compound was tested for release of tritium from 1 uM [5-3H]-dUMP into water at a con of 0.4 mM and without addition of bovine thymidylate synthase to cell suspension in absence of serine. It counts as functional, Mus musculus. A digest of the protocol:
as §1

In assay [3] the test system is L1210. Briefly: Compound was tested for release of tritium from 1 uM [5-3H]-dUMP into water at a conc of 0.4 mM enzyme(bovine thymidylate synthase) was added to cell suspension in presence of serine. It counts as functional, Mus musculus. A digest of the protocol:
as §1

For assay [4], the system named is L1210. Briefly: (§2) Inhibitory activity against growth of L1210 leukemia cells in culture. Type of assay: functional, cell-based. As to conditions: Mus musculus. In a few lines:
(§3)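 Murine L1210 leukemia cells, duplicate cultures, exposed to increasing concentrations alongside folic acid for 48 h at 37 °C in RPMI 1640 with 10% fetal calf serum. Cells counted; IC50 (50% inhibition of control growth) read graphically; percent inhibition also taken at 0.5 mM. Averages of two experiments run in duplicate.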

Assay [5] concerns L1210. Briefly: Inhibitory activity against growth of L1210 leukemia cells in culture at 0.5 mM. It counts as functional. The following applies: Mus musculus. A digest of the protocol:
as §3

Assay [6] deals with L1210. Briefly: Compound was tested for release of tritium from 1 uM [5-3H]-dUMP into water at a con of 0.4 mM and without addition of bovine thymidylate synthase to cell suspension in absence of CH2O. Type of assay: functional, Mus musculus. In a few lines: as §1
The test system of assay [7] is L1210. Briefly: Compound was tested for release of tritium from 1 uM [5-3H]-dUMP into water at a conc of 0.4 mM, enzyme(bovine thymidylate synthase) was added to cell suspension in presence of serine. Type of assay: functional, Mus musculus. A digest of the protocol: as §1
Assay [8] deals with L1210. Described as §2. It counts as functional, Mus musculus. In a few lines: as §3

Consider `CS(=O)(=O)CCC(NC(=O)c1ccc(NCc2cnc3nc(N)nc(O)c3n2)cc1)C(=O)O` (stereo unspecified), for which the Tritium release with L1210 [1] was found to be 6.7%; in the assay on L1210 [2], 3.6%; in the assay on L1210 [3], 7.8%; in the assay on L1210 [6], 4.6%. In addition, the IC50 in the assay on L1210 [4] is 390 µM. Moreover, the inhibition at 500 µM in the assay on L1210 [5] is 78.6%.

Consider `C[S+](=N)([O-])CCC(NC(=O)c1ccc(NCc2cnc3nc(N)nc(O)c3n2)cc1)C(=O)O` (mixture of isomers), for which the Tritium release with L1210 [1] came out at 8.3%; in the assay with L1210 [2] it was 3.9%; in the assay with L1210 [7], 9.5%; in the assay with L1210 [6], 5%. In addition, in the assay on L1210 [4], the IC50 came out at 190 µM. This molecule also came in with an inhibition at 500 µM with L1210 [5] of 76.4%.

For `CC[S+](=N)([O-])CCC(NC(=O)c1ccc(NCc2cnc3nc(N)nc(O)c3n2)cc1)C(=O)O` (racemic), the Tritium release is listed as 6.8% in the assay on L1210 [1], 4.2% in the assay on L1210 [2], 8.3% in the assay with L1210 [3] and 4.9% with L1210 [6]. The same molecule showed an IC50 with L1210 [4] of 220 µM. In the assay with L1210 [5], at 500 µM the inhibition was 80.2%.

Consider `CCCC[S+](=N)([O-])CCC(NC(=O)c1ccc(NCc2cnc3nc(N)nc(O)c3n2)cc1)C(=O)O` (racemic), for which the Tritium release in the assay on L1210 [1] turned out to be 5.8%; in the assay with L1210 [2] it was 4%; with L1210 [3] it was 7%; with L1210 [6], 4.4%. Further, the IC50 in the assay with L1210 [4] came to 270 µM. Besides, the inhibition at 500 µM with L1210 [5] was determined as 75.2%.

Turning to `CCC[S+](=N)([O-])CCC(NC(=O)c1ccc(NCc2cnc3nc(N)nc(O)c3n2)cc1)C(=O)O` (racemic), the Tritium release with L1210 [1] is given as 7.3%; in the assay with L1210 [2] it was 4.2%; with L1210 [3], 9.2%; in the assay on L1210 [6], 4.3%. In addition, in the assay on L1210 [4], the IC50 was found to be 300 µM. Besides, the inhibition at 500 µM in the assay with L1210 [5] came out at 75.2%.

On to `Nc1nc(=O)c2nc(CNc3ccc(C(=O)N[C@@H](CCC(=O)O)C(=O)O)cc3)cnc2[nH]1` [FOLIC ACID], for which the Tritium release in the assay on L1210 [1] was 21.8%; in the assay on L1210 [2], 19.1%; with L1210 [3], 24.1%; with L1210 [6], 20.6%. In the assay with L1210 [8], this molecule displayed an Inhibition of 33.6%. In addition, the IC50 with L1210 [4] is over 10000 µM.

(Values after ChEMBL document CHEMBL1125420, “Synthesis and biological activity of novel folic acid analogues: pteroyl-S-alkylhomocysteine sulfoximines” (J Med Chem, 1992).)
